Arbovirus anti = arbovirus infection inhibition; arbovirus infection cell-based antiviral screen; 200,000 tested, 0.37% active; AID 1251; inhibition, % at 10 µM; in the data active means inhibition above about 30%
Lmaj promast = Leishmania major promastigote growth inhibition | inhibition, % at 10 µM | 200,000 tested, 9% active | Leishmania major promastigotes, resazurin fluorescence viability;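 further: promastigotes grown with compound for 44 hours at 28 °C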
CHOP inh = CHOP inhibition in unfolded protein response; CHO-K1 CHOP-promoter luciferase, tunicamycin-induced, 15-18 h; inhibition, % at 10 µM; 220,000 tested, 3.8% active; AID 2732;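 active means compounds that reduced the stress-induced luciferase reporter signal by more than about 70% of percent inhibition, limit read from the data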
Wee1 degr inh = inhibitors of human Wee1 degradation; P30291; HeLa Luc-Wee1K328M stability, luciferase luminescence; 100% = proteasome inhibitor MG132 effect; reporter increase, % at 5 µM; 220,000 tested, 1.2% active;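 active means activation above the mean of all tested compounds plus 3 SD, set per screening run, cut at about 8.8% in these data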;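 further: cells exposed to compound for 20 h before luminescence read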
PKD1 inh = inhibitors of human PKD1 kinase; Q15139; AID 797; PKD1 kinase fluorescence polarization assay; 200,000 tested, 0.056% active; inhibition, % (test concentration not listed)
Rad51 HR inh = Rad51 (human) homologous recombination inhibition; 200,000 tested, 0.085% active; hRad51 DNA strand exchange, fluorescence dequenching; inhibition, % at 10 µM; AID 1385;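 active means inhibition above 40% at the single screening dose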
Target sequence (Q06609 whole entry, looked up): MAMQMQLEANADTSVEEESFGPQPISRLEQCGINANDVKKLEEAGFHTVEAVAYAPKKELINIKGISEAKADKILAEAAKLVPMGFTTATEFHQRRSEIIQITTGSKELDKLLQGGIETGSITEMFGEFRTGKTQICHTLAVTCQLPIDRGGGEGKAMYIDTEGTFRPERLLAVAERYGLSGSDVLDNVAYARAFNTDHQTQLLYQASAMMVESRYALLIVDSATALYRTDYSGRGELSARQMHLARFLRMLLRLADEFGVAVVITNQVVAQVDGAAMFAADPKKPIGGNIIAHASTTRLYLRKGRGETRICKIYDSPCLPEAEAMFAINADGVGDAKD
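Assay system: Human Rad51 nucleoprotein filaments preassembled on unlabelled ssDNA | Reagent: Donor/quencher-labelled 47-bp dsDNA substrate | Doses: One concentration, 10 µM final | Times: 37 °C 15-min filament assembly, 30-min compound preincubation, 15-min exchange | Technique: Fluorescein emission 520 nm, excitation 485 nm | Benchmarks: Plate control and blank wells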
A number is an active result; . = inactive; / = not tested or not shown. The list is not random: actives were taken first. Their share in the collection is about 12%. Unless noted, no stated cut-off is given here; in the data, active means inhibition above about 50%; inactive means the rest.

SMILES | Arbovirus anti | Lmaj promast | CHOP inh | Wee1 degr inh | PKD1 inh | Rad51 HR inh
Cc1cc(/C=C2\C(=O)NC(=O)N(c3ccc(Cl)cc3)C2=O)c(C)n1-c1sc2c(c1C#N)CCCC2 | . | . | . | . | . | .
COc1cccc(C(=O)N2CCC3(CC2)OCCO3)c1 | / | / | . | . | / | .
CCCCn1c(=O)c(C(=O)NCc2ccncc2)c(O)c2ccccc21 | . | 89 | . | . | . | .
CCC1CN(C)CCC1(OC(C)=O)c1ccccc1 (centres undefined) | . | . | . | . | . | .
Nc1c(C(=O)NC2CCCC2)c2nc3ccccc3nc2n1CC1CCCO1 (centres undefined) | . | 51 | 76 | . | . | /
O=C(C1CC(c2ccc(F)cc2)=NO1)N1CCC2(CC1)OCCO2 (centres undefined) | . | . | . | . | . | .
Cc1ccc2c(c1)C1CN(C)CCC1N2C(=O)Nc1cccc(C(F)(F)F)c1 (centres undefined) | . | 50 | . | . | . | .
O=C(CCC(=O)N1CCC2(CC1)OCCO2)Nc1nnc(C2CCCCC2)s1 | / | / | . | . | / | .
O=C1NC(=O)C2(Cc3ccccc3N3CCOCC32)C(=O)N1c1ccccc1 (centres undefined) | . | 92 | . | . | . | .
CCOC(=O)C1(CCc2ccccc2)CCN(Cc2csc(C(C)=O)c2)CC1 | . | 83 | . | . | . | /
O=C(c1ccccc1)c1cn(CC(=O)N2CCCc3ccccc32)c2ccccc12 | . | 95 | . | . | . | .
CC(=NCCN(C)C)c1c(O)n(Cc2ccccc2)c(=O)[nH]c1=O | / | / | . | . | / | .
FC(F)(F)c1ccc(CN2CCNCC2)cc1 | . | 96 | . | . | . | .
O=C(COc1ccc(Cl)cc1)N1CCN(Cc2ccc([N+](=O)[O-])cc2)CC1 | . | 67 | . | . | . | .
CC(C(=O)c1c[nH]c2ccccc12)N1CCN(C(=O)c2ccco2)CC1 (centres undefined) | / | / | . | . | / | .
CSc1ccccc1C(=O)C1CCCN(Cc2ccncc2)C1 (centres undefined) | . | 71 | . | . | . | .
CN1CCN(c2ccc(NC(=O)Oc3ccccc3)cc2)CC1 | . | . | . | . | . | .
C=C(C)[C@H]1Cc2c(ccc3c2O[C@@H]2COc4cc(OC)c(OC)cc4[C@@H]2C3=O)O1 | / | / | . | / | / | /
NC1=Nc2ccccc2Oc2ccccc21 | . | . | . | 10 | . | /
CCN1CCN(c2cc(N3CCCC3)c([N+](=O)[O-])cc2F)CC1 | . | 99 | . | . | . | /
Cc1cc(C=C2C(=O)NC(=S)NC2=O)c(C)n1C1CCCC1 | . | 63 | . | . | . | .
CN(C)c1nc(OCCNC(=O)COc2ccc(Cl)cc2Cl)nc(N2CCCCC2)n1 | . | . | 94 | . | . | .
CN1CCN(c2cc(N3CCCCCC3)c(F)cc2[N+](=O)[O-])CC1 | . | 99 | . | . | . | .
Cc1ccc2c(c1)C1CN(C)CCC1N2C(=O)c1cn(-c2ccccc2)nc1-c1ccccc1 (centres undefined) | . | 53 | . | . | . | .
CC(C)N1CCN(Cc2cccc3c2OCO3)CC1CCO (centres undefined) | . | . | . | . | . | /
SMILES | Arbovirus anti | Lmaj promast | CHOP inh | Wee1 degr inh | PKD1 inh | Rad51 HR inh
COc1ccc(C2(c3cccc(O)c3OC)CCN(C(C)=O)CC2)cc1O | / | / | / | / | / | .
CC(C)CN(CC(C)C)c1ccc(C=C2C(=O)NC(=S)NC2=O)cc1[N+](=O)[O-] | . | 81 | . | . | . | .
CN(c1ccc(OCC(=O)N2CCN(C/C=C/c3ccccc3)CC2)cc1)S(=O)(=O)c1cccs1 | / | / | . | . | / | .
CN(C)C(=O)O/N=C(\N)COc1ccc(C(C)(C)C)cc1 | / | / | . | . | / | .
COc1ccccc1CN1CCCC(C(=O)c2ccccc2SC)C1 (centres undefined) | . | 68 | . | . | . | .
CN1C(=O)CN=C(c2ccccc2)c2cc([N+](=O)[O-])ccc21 | . | / | . | . | / | /
Cc1oc2ccc(OC(=O)N(C)C)cc2c1C(=O)OC(C)C | 32 | . | . | . | . | .
O=C(C[N+]12CCN(CC1)CC2)NCCc1ccc(Cl)cc1Cl | . | . | . | . | . | .
Nc1c(C(=O)NCC2CCCO2)c2nc3ccccc3nc2n1Cc1ccco1 (centres undefined) | / | / | . | . | / | .
Cc1ccccc1NP(=O)(Oc1ccccc1F)Oc1ccccc1F | . | . | . | . | . | .
Cc1cc(=O)n(-c2ccccc2)n1-c1ccccc1 | . | . | . | . | . | .
CN1c2ccccc2Oc2ccccc21 | . | . | . | . | . | /
O=c1c2ccccc2nc(CNCc2ccco2)n1-c1ccc(F)cc1 | . | . | . | . | . | .
Cc1ccccc1Cc1c(C)nc2nc(SCC(=O)N3CCC4(CC3)OCCO4)nn2c1C | . | 73 | . | . | . | .
c1ccc(-c2[nH]c[n+](CC3CO3)c2-c2ccccc2)cc1 (centres undefined) | . | . | . | . | . | .
c1csc(CN2CCNCC2)c1 | . | . | . | . | . | .
O=C(COc1ccc(Cl)cc1Cl)N1CCN(C/C=C/c2ccccc2)CC1 | . | 89 | . | . | . | .
CCOC(=O)c1c(-c2ccc(OC)cc2)oc2ccc(OC(=O)N(C)C)cc12 | . | . | . | . | . | .
COc1cccc(C(=O)C2CCCN(C3CCOCC3)C2)c1 (centres undefined) | . | 88 | . | . | . | .
CCCCCn1c(=O)c(C(=O)Nc2cnccn2)c(O)c2ccccc21 | . | 98 | 104 | . | . | .
CN(C)/C=C/C(=O)C(Cl)(Cl)Cl | . | . | . | . | . | /
COCCCn1c(-c2ccc(OC)cc2)cc(C(=O)NC2CCCCCCC2)c1C | . | 98 | . | . | . | .
Clc1cccc(CN2CCCCC2c2cccnc2)c1 (centres undefined) | . | 90 | / | . | . | .
Cc1ccc(/C=C2/C(=O)NC(=O)N(Cc3ccc(F)cc3)C2=O)o1 | / | / | 89 | . | / | .
CC(C)NCC(O)c1ccc(C2CCCC2)cc1 (centres undefined) | . | 92 | . | . | . | .
CCOC(=O)C1(CCc2ccccc2)CCN(Cc2cccc3c2OCO3)CC1 | . | 79 | . | . | . | .
Nc1ncnc2c1ncn2[C@@H]1O[C@H](COP(=O)(O)CP(=O)(O)OP(=O)(O)O)[C@H](O)C1O (some centres undefined) | / | / | . | / | / | /
CCOP(=O)(OCC)C(NC(=O)Cc1ccccc1)C(Cl)(Cl)Cl (centres undefined) | . | . | . | . | . | .
